Source: ChEMBL document CHEMBL4385654, “Inhibitory effects of N-(acryloyl)benzamide derivatives on tyrosinase and melanogenesis” (Bioorg Med Chem, 2019)
Activity calls are given as the source filed them. The rule behind the calls is not given here.

Experiments:
[1] = Antioxidant activity assessed as DPPH-radical scavenging activity at 1 mM incubated for 30 mins under dark condition by microplate reader based assay relative to control; type: functional
Outline: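 20 µL of 10 mM DMSO stock mixed with 180 µL of 0.2 mM DPPH in methanol (stated test level 1 mM). L-ascorbic acid served as the positive control. Kept 30 min in the dark, then absorbance read at 517 nm. Scavenging % = 100×(Ac−As)/Ac against the untreated control. Three independent experiments, mean ± SD.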

Mus musculus [2] = species on record: Mus musculus; assay: Inhibition of tyrosinase in alpha-MSH-stimulated mouse B16F10 cells assessed as reduction in melanin levels at 5 uM incubated for 24 hrs by microplate reader based assay relative to control
Outline: (§1)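 B16F10 cells were seeded at 5x10^4 per well and cultured 24 h at 37 °C, 5% CO2. They were then co-treated with 1 µM α-MSH and test agent (0, 5, 10 or 25 µM) for 24 h, with kojic acid at 25 µM alongside. After two PBS washes, melanin was dissolved in 200 µL 1 M NaOH for 1 h and OD405 read. Triplicate runs.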

B16-F10 = assay: Cytotoxicity in mouse B16F10 cells assessed as reduction in cell viability up to 25 uM incubated for 24 hrs by WST-8 assay; type: cell-based; settings: b16-f10, 24 h
Outline: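 B16F10 murine melanoma cells were grown in DMEM with 10% FBS, penicillin and streptomycin at 37 °C and 5% CO2, seeded at 5x10^4 per well and cultured 24 h. They were then dosed at 0, 5, 10 or 25 for 24 h. WST-8 reagent was added, and OD450 was read. Viability is given as % of untreated cells; triplicate runs.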

Mus musculus [3] = species on record: Mus musculus; assay: Inhibition of tyrosinase in alpha-MSH-stimulated mouse B16F10 cells assessed as reduction in melanin levels at 25 uM incubated for 24 hrs by microplate reader based assay relative to control; outline: as §1
Mus musculus [4] = species on record: Mus musculus; assay: Inhibition of tyrosinase in alpha-MSH-stimulated mouse B16F10 cells at 25 uM incubated for 24 hrs by microplate reader based assay
Outline: (§2)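 B16F10 cells were seeded at 5x10^4 per well and cultured 24 h, then given 1 µM α-MSH plus agent (0–25 µM; kojic acid 25 µM; arbutin 400 µM) for 24 h. Cells were PBS-washed and lysed in 1% Triton X-100, 0.1 mM PMSF, 50 mM phosphate pH 6.8. Lysate was frozen at −80 °C, then centrifuged. 80 µL supernatant was mixed with 20 µL 10 mM L-DOPA, held 30 min at 37 °C, and OD500 read. Triplicate runs.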

Mus musculus [5] = species on record: Mus musculus; assay: Inhibition of tyrosinase in alpha-MSH-stimulated mouse B16F10 cells assessed as reduction in melanin levels at 10 uM incubated for 24 hrs by microplate reader based assay relative to control; outline: as §1
Mus musculus [6] = species on record: Mus musculus; assay: Inhibition of tyrosinase in alpha-MSH-stimulated mouse B16F10 cells at 400 uM incubated for 24 hrs by microplate reader based assay; outline: as §2

Work on COc1ccc(/C=C/C(=O)NC(=O)c2ccccc2)cc1 yielded an inhibition [1] of 5.61%.

For O=C(/C=C/c1ccc(O)c(Br)c1)NC(=O)c1ccccc1, the inhibition [1] was 17.3%.

For COc1cc(/C=C/C(=O)NC(=O)c2ccccc2)cc(OC)c1OC, the inhibition [1] was 6.9%.

With O=C(/C=C/c1ccc(O)cc1)NC(=O)c1ccccc1 the inhibition [1] was 4.89%.

With COc1ccc(/C=C/C(=O)NC(=O)c2ccccc2)cc1OC the inhibition [1] was 4.82%.

With COc1ccc(/C=C/C(=O)NC(=O)c2ccccc2)cc1O the inhibition (Mus musculus [2]) was 9.06%, the inhibition [1] was 7.02% and the Activity (B16-F10) was “Non-Toxic”. The inhibition (Mus musculus [3]) was 48%, the inhibition (Mus musculus [4]) was 59.7% and the inhibition (Mus musculus [5]) was 31.2%.

In the case of O=C(/C=C/c1cc(Br)c(O)c(Br)c1)NC(=O)c1ccccc1, the inhibition [1] was “inactive”.

OC[C@H]1O[C@@H](Oc2ccc(O)cc2)[C@H](O)[C@@H](O)[C@@H]1O showed an inhibition (Mus musculus [6]) of 41.8%.

Compound O=c1cc(CO)occ1O has an inhibition (Mus musculus [3]) of 39% and an inhibition (Mus musculus [4]) of 50.3%.

With O=C(/C=C/c1ccc(O)c(O)c1)NC(=O)c1ccccc1 the inhibition (Mus musculus [2]) was 21.6%, the inhibition [1] was 82.9% and the Activity (B16-F10) was “Non-Toxic”. It also gave an inhibition (Mus musculus [3]) of 61.8%, an inhibition (Mus musculus [4]) of 76.8% and an inhibition (Mus musculus [5]) of 37.6%.

COc1ccc(/C=C/C(=O)NC(=O)c2ccccc2)c(OC)c1 showed an inhibition [1] of 5.76%.

Work on COc1cc(/C=C/C(=O)NC(=O)c2ccccc2)cc(OC)c1O yielded an inhibition [1] of 3.76%.

For O=C1O[C@H]([C@@H](O)CO)C(O)=C1O, the inhibition [1] was 84.6%.
